From ChEMBL document CHEMBL3124904, “Second-generation derivatives of the eukaryotic translation initiation inhibitor pateamine A targeting eIF4A as potential anticancer agents” (Bioorg Med Chem, 2014)

Legend:
HeLa [1] = test: Antiproliferative activity against human HeLa cells assessed as DNA synthesis level after 24 hrs by thymidine incorporation assay; type: functional, cell-based
In short: (§1)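 Cells kept at 37 °C, 5% CO2 with penicillin-streptomycin and 10% FBS. Adherent lines seeded at 2000 cells/well and left to recover overnight; Jurkat seeded at 5000 cells/well with no recovery period. Compound added in DMSO (0.1% final, vehicle-only control) at 0.001–100 nM over 10 wells. DNA synthesis read out after 24 h. Mean IC50 from at least 3 independent assays.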

[2] = Half life in RPMI media at 10 uM by HPLC analysis; type: physicochemical
In short: (§2)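 Compound added from DMSO stock to pre-heated RPMI 1640 (1.8 mL) plus 0.2 mL human AB male serum or FBS, or to 2 mL RPMI alone, at final 1 or 10 μM. Samples analysed by HPLC at pH 9.5 (formic acid/ammonia in acetonitrile/water), with conversion taken from the substrate/internal standard peak ratio. Run in triplicate; half-lives ± SD.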

[3] = Antiproliferative activity against human Jurkat T cells after 72 hrs by MTT assay; type: functional, cell-based
In short: (§3)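 HeLa and SK-MEL2 grown in DMEM, Jurkat in RPMI 1640, each with 10% FBS and penicillin-streptomycin, at 37 °C and 5% CO2. Adherent cells seeded at 2000/well and left to recover overnight; Jurkat seeded at 5000/well with no recovery. Compound added in DMSO (0.1% final), then 72 h incubation and MTT readout.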

HeLa [4] = test: Antiproliferative activity against human HeLa cells after 72 hrs by MTT assay; type: functional, cell-based; in short: as §3
SK-MEL-2 [5] = test: Antiproliferative activity against human SK-MEL-2 cells after 72 hrs by MTT assay in presence of 5% FBS; type: functional, cell-based; settings: SK-MEL-2, 72 h
In short: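 SK-MEL2 grown with reduced serum (5% FBS) to slow proliferation. Compounds added in DMSO (0.1% final), followed by a 72 h MTT proliferation assay.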

SK-MEL-2 [6] = test: Selectivity ratio of IC50 for human SK-MEL-2 cells in presence of 5% FBS to IC50 for human SK-MEL-2 cells in presence of 10% FBS; type: functional
[7] = Half life in RPMI media at 1 uM by HPLC analysis in presence of human blood serum; type: ADME; in short: as §2
[8] = Half life in RPMI media at 1 uM by HPLC analysis; type: physicochemical; in short: as §2
MEF = test: Antiproliferative activity against MEF after 72 hrs by MTT assay; type: cell-based; settings: Mus musculus
HaCaT = test: Antiproliferative activity against human HaCaT cells assessed as DNA synthesis level after 24 hrs by thymidine incorporation assay; type: functional, cell-based; in short: as §1
[9] = Half life in RPMI media at 10 uM by HPLC analysis in presence of human blood serum; type: ADME; in short: as §2
Jurkat = test: Immunosuppressive activity in human Jurkat T cells assessed as inhibition of IL-2 transcription; type: functional, cell-based
[10] = Half life in RPMI media at 10 uM by HPLC analysis in presence of fetal bovine serum; type: ADME; settings: cattle; in short: as §2
RKO = test: Antiproliferative activity against human RKO cells assessed as DNA synthesis level after 24 hrs by thymidine incorporation assay; type: functional, cell-based; in short: as §1
[11] = target: T1, DNA polymerase subunit gamma-1 (Homo sapiens, UniProt P54098); test: Inhibition of DNA polymerase-gamma (unknown origin) assessed as incorporation of Br(d)UTP by colorimetric analysis
T1 sequence (P54098 whole entry): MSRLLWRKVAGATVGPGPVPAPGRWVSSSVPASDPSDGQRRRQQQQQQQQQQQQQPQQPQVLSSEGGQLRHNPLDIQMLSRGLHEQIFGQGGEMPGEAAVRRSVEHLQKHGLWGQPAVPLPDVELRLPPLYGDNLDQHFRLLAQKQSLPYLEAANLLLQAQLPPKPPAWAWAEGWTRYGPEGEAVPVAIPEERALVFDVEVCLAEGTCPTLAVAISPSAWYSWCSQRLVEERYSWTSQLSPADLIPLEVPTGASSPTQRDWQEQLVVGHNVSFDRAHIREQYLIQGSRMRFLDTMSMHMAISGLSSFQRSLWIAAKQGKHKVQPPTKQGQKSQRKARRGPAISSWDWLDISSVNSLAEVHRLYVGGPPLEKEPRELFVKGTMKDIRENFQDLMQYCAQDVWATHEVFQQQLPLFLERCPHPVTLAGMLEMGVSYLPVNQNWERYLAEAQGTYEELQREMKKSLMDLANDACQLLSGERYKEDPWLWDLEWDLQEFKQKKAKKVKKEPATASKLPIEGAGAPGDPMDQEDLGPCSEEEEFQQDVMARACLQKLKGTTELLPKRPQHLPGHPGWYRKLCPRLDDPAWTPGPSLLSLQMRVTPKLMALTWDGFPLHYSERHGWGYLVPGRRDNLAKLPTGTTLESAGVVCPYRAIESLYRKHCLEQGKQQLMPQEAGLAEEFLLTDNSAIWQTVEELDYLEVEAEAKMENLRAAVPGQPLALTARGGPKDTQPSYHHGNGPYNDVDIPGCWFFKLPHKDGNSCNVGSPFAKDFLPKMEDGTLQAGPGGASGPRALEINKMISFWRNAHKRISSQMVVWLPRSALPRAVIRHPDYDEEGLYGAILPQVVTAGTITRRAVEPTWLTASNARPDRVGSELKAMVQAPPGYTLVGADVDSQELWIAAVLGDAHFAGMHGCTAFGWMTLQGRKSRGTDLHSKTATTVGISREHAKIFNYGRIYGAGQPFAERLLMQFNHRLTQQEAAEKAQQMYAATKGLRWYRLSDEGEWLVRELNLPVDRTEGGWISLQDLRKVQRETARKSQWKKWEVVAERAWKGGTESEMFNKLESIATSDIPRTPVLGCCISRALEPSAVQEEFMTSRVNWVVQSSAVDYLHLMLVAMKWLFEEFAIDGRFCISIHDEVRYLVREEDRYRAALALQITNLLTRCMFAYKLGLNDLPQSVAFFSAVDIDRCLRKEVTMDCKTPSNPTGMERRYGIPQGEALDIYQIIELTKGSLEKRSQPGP

[12] = Half life in RPMI media at 1 uM by HPLC analysis in presence of fetal bovine serum; type: ADME; settings: cattle; in short: as §2
SK-MEL-2 [13] = test: Antiproliferative activity against human SK-MEL-2 cells after 72 hrs by MTT assay in presence of 10% FBS; type: functional, cell-based; settings: SK-MEL-2, 72 h; in short: as §3
[14] = Binding affinity to eIF4A1/2 in rabbit reticulocyte lysate assessed as inhibition of cap-dependent translation after 1.5 hrs by dual luciferase reporter gene assay; parameters: species or system Oryctolagus cuniculus
In short: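 Capped bicistronic reporter mRNA: cap-dependent firefly luciferase first cistron, HCV IRES-driven Renilla second cistron. Transcribed in vitro with SP6 from the BamHI-linearised plasmid. 200 ng RNA translated in rabbit reticulocyte lysate with 70 mM KCl, 2 mM DTT, RNasin and compound in DMSO (5% v/v final), 30 °C for 1.5 h. Dual luciferase readout. Duplicates, 4 independent assays, mean IC50 by curve fit.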

CC(/C=C/C(C)=C/[C@@H]1Cc2nc(cs2)CCCCC(=O)O[C@@H](C)C/C(C)=C/C=C\C(=O)O1)=C\CN(C)C
IC50 (HeLa [1]): 4.5 nM | t1/2 [2]: 3.25 h | IC50 [3]: 11 nM | IC50 (HeLa [4]): 9.8 nM | IC50 (SK-MEL-2 [5]): 30 nM | Ratio IC50 (SK-MEL-2 [6]): 2 | t1/2 [7]: 24 h | t1/2 [8]: 5.11 h | IC50 (MEF): > 50 nM | IC50 (HaCaT): 0.9 nM | t1/2 [9]: 13 h | IC50 (Jurkat): 0.81 nM | t1/2 [10]: 12.5 h | IC50 (RKO): 1.2 nM | IC50 [11]: 3000 nM | t1/2 [12]: 19.9 h | IC50 (SK-MEL-2 [13]): 13 nM | IC50 [14]: 21.5 nM
